Measurements of several laboratories.
Each line is one published result; the experiments were not run side by side.
Target: Serine-protein kinase ATM (ATM, Homo sapiens, UniProt Q13315)

With `CN1CC(Oc2cnc(C#N)cc2-c2ccn3nc(NC(=O)C4CC4)cc3c2)C1` the inhibition was 14% (enzyme activity; inhibitor; 1 µM).
For `Cc1ccc(NC(=O)c2ccc(C)c(C(F)(F)F)c2)cc1C#Cc1nn(C2CCC(O)CC2)c2ncnc(N)c12` (centres unmarked), the remaining signal was 102% (cell-free assay; 10 µM).
`CCCCNc1ncc2c(-c3ccc(F)cc3)nn(C[C@H]3CC[C@H](N)CC3)c2n1` gave an inhibition of 57.4% (target engagement in cells; inhibitor; chemoproteomics; 20 mM).
`Cc1cc(NC(=O)c2cccc3cc(-c4cccc5[nH]nc(N)c45)ccc23)ccc1F` has an activity vs control of 94% (enzyme activity; inhibitor; 0.1 µM).
With `Cc1ccc(C(=O)NCc2ccsc2)cc1C#Cc1cn(C(C)C)c2ncnc(N)c12` the activity vs control was 101% (enzyme activity; inhibitor; 1 µM).
`COc1cc(Cl)c(C(=O)N[C@@H](CN[C@H]2CC[C@@H](N)CC2)Cc2ccc(C#N)cc2)cc1-c1ccc(CN[C@H](C)c2ccc(C)cc2)o1` gave a remaining activity of 106% (enzyme activity; inhibitor; 1 µM).
`COc1cccc2c(NCc3ccccc3)nc(-n3c(N)nc4ccccc43)nc12` has an inhibition of -4.3% (target engagement in cells; inhibitor; chemoproteomics; 20 mM).
For `Cc1cnc(NC2CCOCC2)nc1-n1cnc(C(=O)NC(CN)c2cc(F)cc(Cl)c2)c1` (centres unmarked), the remaining activity was 102% (enzyme activity; inhibitor; radiometric; 1 µM).
